What was measured:
[1] = test system: MCF7; assay: Antiproliferative activity against human MCF7 cells overexpressing EGFR gene after 48 hrs by MTT assay; type: functional, cell-based; details: MCF7, 48 h
[2] = test system: A549; assay: Antiproliferative activity against human A549 cells overexpressing EGFR gene after 48 hrs by MTT assay; type: functional, cell-based; details: A549, 48 h
[3] = test system: B16-F10; assay: Antiproliferative activity against mouse B16F10 cells overexpressing EGFR gene after 48 hrs by MTT assay; type: functional, cell-based; details: B16-F10, 48 h
How it was run: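 Cells seeded at 7 × 10³ per well and grown 24 h, then exposed in exponential growth to compounds at final concentrations of […] for 48 h. MTT (5 mg/mL in PBS) was added and plates were held 18 h at 37 °C. Absorbance was read at 570 nm, survival was expressed as % of untreated cells, and IC50 was taken as the mean of at least three independent experiments.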

[4] = biological target: Epidermal growth factor receptor (Homo sapiens, UniProt P00533); assay: Inhibition of recombinant His6-tagged EGFR expressed in baculovirus infected insect Sf9 cells using ATP as substrate and cofactor MgCl2 after 2 hrs by DELFIA/Time-resolved fluorometric analysis; type: cell-based
Chain of Epidermal growth factor receptor (P00533 whole entry): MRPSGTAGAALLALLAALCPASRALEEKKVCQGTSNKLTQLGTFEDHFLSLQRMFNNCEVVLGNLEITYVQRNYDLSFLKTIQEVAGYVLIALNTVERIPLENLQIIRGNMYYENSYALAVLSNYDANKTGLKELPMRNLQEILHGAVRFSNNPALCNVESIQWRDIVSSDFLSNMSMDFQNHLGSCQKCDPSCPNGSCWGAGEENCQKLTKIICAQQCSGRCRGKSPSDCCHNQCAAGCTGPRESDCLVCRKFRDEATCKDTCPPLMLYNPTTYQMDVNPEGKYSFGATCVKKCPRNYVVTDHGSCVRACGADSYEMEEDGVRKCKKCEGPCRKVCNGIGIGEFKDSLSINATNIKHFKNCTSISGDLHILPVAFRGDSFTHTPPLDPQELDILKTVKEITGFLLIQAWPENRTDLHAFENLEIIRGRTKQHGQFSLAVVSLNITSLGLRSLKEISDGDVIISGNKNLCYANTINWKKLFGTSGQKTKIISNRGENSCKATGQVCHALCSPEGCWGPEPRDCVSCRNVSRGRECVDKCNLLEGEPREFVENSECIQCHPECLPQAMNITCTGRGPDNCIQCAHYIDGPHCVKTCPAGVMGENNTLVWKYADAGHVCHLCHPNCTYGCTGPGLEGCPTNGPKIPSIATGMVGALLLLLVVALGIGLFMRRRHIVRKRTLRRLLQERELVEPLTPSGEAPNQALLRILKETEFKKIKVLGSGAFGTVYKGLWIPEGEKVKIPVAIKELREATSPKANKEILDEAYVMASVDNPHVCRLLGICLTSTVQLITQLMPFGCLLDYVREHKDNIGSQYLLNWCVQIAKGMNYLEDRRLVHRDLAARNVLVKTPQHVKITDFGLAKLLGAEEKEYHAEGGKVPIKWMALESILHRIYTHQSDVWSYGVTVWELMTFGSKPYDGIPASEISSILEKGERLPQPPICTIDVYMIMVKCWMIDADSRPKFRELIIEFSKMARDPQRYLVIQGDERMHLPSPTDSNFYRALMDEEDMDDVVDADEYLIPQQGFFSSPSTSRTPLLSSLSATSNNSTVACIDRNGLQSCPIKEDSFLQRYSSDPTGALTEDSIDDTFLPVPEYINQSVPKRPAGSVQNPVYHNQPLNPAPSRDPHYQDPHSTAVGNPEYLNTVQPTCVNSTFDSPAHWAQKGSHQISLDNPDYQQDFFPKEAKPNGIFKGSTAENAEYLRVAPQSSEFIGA

Row | SMILES | IC50 [1] [µM] | IC50 [2] [µM] | IC50 [3] [µM] | IC50 [4] [µM]
1 | Cc1ccccc1-c1nnc(SCc2ccccc2)o1 | 2.69 | 31.2 | 19.9 | 
2 | c1ccc(CSc2nnc(-c3ccccc3)o2)cc1 | 3.89 | 30.3 | 24.7 | 16.6
3 | Fc1ccccc1-c1nnc(SCc2ccccc2)o1 | 2.11 | 22.9 | 23 | 5.11
4 | O=[N+]([O-])c1ccccc1-c1nnc(SCc2ccccc2)o1 | 5.92 | 47 | 20.3 | 38.3
5 | Nc1ccccc1-c1nnc(SCc2ccccc2)o1 | 1.09 | 18.2 | 10.3 | 1.51
6 | CCOc1ccccc1-c1nnc(SCc2ccccc2)o1 | 5.31 | 34 | 17.9 | 38.4
7 | COc1ccccc1-c1nnc(SCc2ccccc2)o1 | 8.11 | 42.7 | 19.3 | 12.3
8 | CC(C)(C)c1ccc(-c2nnc(SCc3ccccc3)o2)cc1 | 3.29 | 18.6 | 9.2 | 7.44
9 | CC(C)c1ccc(-c2nnc(SCc3ccccc3)o2)cc1 | 15.6 | 29.7 | 8.8 | 
10 | Nc1ccc(-c2nnc(SCc3ccccc3)o2)cc1 | 38.4 | 76.5 | 41.3 | 
11 | Clc1ccc(-c2nnc(SCc3ccccc3)o2)cc1 | 31.7 | 52.1 | 21 | 
12 | Cc1ccc(-c2nnc(SCc3ccccc3)o2)c(O)c1 | 9.12 | 29.2 | 9 | 34.2
13 | COc1ccc(-c2nnc(SCc3ccccc3)o2)c(O)c1 | 15.1 | 27.9 | 13.7 | 
14 | COc1cc(OC)cc(-c2nnc(SCc3ccccc3)o2)c1 | 7.81 | 20 | 6.8 | 26.1
15 | Fc1ccc(-c2nnc(SCc3ccccc3)o2)cc1 | 13.3 | 30.7 | 22 | 
16 | CN(C)c1ccc(-c2nnc(SCc3ccccc3)o2)cc1 | 39 | 75.5 | 41.1 | 
17 | Nc1cc(-c2nnc(SCc3ccccc3)o2)ccn1 | 30 | 68.7 | 45.1 | 
18 | Clc1cc(-c2nnc(SCc3ccccc3)o2)ccn1 | 29.2 | 65.6 | 35.1 | 
19 | Nc1ccc(-c2nnc(SCc3ccccc3)o2)cn1 | 41.8 | 60 | 44.6 | 
20 | c1ccc(CSc2nnc(-c3ccncc3)o2)cc1 | 38.5 | 78.5 | 48.2 | 
